Screening data: PubChem, Sanford-Burnham Center for Chemical Genomics
Most compounds without a hit are left out; they make up all but 0.79% or so of the library.
bIAP act: intestinal alkaline phosphatase (bovine) activation | purified bovine IAP, CDP-star luminescence, 30 min; active compounds read high; fold of DMSO-control signal, blank-subtracted | 200,000 tested, 0.17% active | activation factor at 20 µM;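 active = activation factor of 2 or more at 20 µM, a signal rise over negative controls twice the positive control's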
hIAP act: increases human intestinal alkaline phosphatase activity | purified human IAP, CDP-Star luminescence, 30 min; active compounds read high; 1 = vehicle-only enzyme, 0 = enzyme-free background | activation factor at 10 µM | 330,000 tested, 0.16% active | AID 2524;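 active = activation factor of the enzyme at least 2-fold when tested at 20 µM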
Target sequence (P09923 whole entry, looked up): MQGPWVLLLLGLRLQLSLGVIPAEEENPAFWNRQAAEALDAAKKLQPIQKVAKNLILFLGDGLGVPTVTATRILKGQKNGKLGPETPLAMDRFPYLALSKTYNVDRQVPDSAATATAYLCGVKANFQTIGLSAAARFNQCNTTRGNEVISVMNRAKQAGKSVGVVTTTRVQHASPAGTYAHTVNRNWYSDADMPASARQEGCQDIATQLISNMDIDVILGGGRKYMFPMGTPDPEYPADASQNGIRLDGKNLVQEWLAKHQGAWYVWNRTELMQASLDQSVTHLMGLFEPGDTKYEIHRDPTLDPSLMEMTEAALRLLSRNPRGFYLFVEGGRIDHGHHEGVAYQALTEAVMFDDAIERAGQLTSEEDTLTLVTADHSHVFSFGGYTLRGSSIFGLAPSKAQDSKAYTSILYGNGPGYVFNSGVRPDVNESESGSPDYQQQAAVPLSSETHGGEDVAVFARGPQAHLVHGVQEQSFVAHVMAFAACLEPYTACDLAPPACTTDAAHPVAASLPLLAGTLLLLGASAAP
bIAP inh: blocks bovine intestinal alkaline phosphatase activity; 190,000 tested, under 10 active; purified bovine IAP, CDP-star luminescence, 30 min; inhibition, % at 20 µM;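 active = over 50% inhibition of intestinal alkaline phosphatase at 20 µM in the single-dose screen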
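System: purified bovine intestinal alkaline phosphatase (IAP) enzyme; Input: IAP diluted 1/65,000,000 in the well; Measured by: CDP-star luminescence signal; Compound dosing: 20 µM single dose; Incubation: 30 min reaction at room temperature.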
mIAP act: mouse IAP activation; muIAP, CDP-Star luminescence, 30 min; active compounds read high; 1 = vehicle-only enzyme signal, 0 = enzyme-free wells; activation factor at 10 µM; 330,000 tested, 0.24% active;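 active = activation factor of at least 2 at 20 µM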
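Assay system: mouse IAP enzyme; Reagent: CDP-Star chemiluminescent phosphatase substrate; Compound: DMSO-dissolved test compounds; Incubation: 30 min, room temperature; Technique: luminescence from enzymatic CDP-Star hydrolysis; Controls: DMSO-only wells and no-enzyme negative control.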
hIAP inh: human IAP inhibition. purified IAP, CDP-Star luminescence, 30 min. P09923. AID 2544. 330,000 tested, 0.12% active. inhibition, % at 10 µM;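 active = inhibition reaching a set limit with compound at 10 µM in the primary screen, cut at about 35% in these data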
mIAP inh: mouse IAP inhibition; inhibition, % at 10 µM; purified mouse IAP, CDP-Star luminescence, 30 min; 330,000 tested, 0.2% active; AID 2806;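 active = inhibition of at least 40% at 10 µM in the primary screen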
hIAP act confirm: human IAP activation confirmation | activation (%Activity, negative = activation), % at 8.3 µM | AID 434926 | shares compounds with hIAP act | 880 tested, 10% active | purified IAP, CDP-Star luminescence, 30 min; active compounds read low;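 active = at least twofold enzyme activation in any of six single-dose repeats, which the averaged readout prints as negative percent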
mIAP inh conf: mouse IAP inhibition confirmation; shares compounds with mIAP inh; purified mouse IAP, CDP-Star luminescence, 30 min; inhibition, % at 10 µM; 11,000 tested, 4.7% active;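 active = inhibition of at least 40% at 10 µM in either of the two replicates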
Of the large screens only hits and unclear results are named; the others gave an inactive call (follow-up assays come after a bar, where shown).

N#Cc1cc(Oc2ccc3ccccc3c2)c(-n2nnc3ccccc32)cc1C#N	none
CCN(c1ccccc1)S(=O)(=O)c1ccc(OC)c(NC(=O)Cc2ccc(F)cc2)c1	none (no result: bIAP act, bIAP inh)
CCC(C)(C)C1CCc2[nH]nc(C(=O)N/N=C(\C)c3ccco3)c2C1 (stereo not drawn)	hIAP act 2.1 (no result: bIAP act, bIAP inh) | hIAP act confirm inactive
COc1cc(/C=C2\Oc3cc(O)ccc3C2=O)ccc1O	hIAP inh 46 (no result: bIAP act, bIAP inh) | hIAP act confirm inactive
N#C/C(=C\c1ccccc1Cl)C(=O)NC(=O)Oc1ccccc1	none
N#C/C(=C\c1ccc(O)c(O)c1)C(=O)c1ccc(O)c(O)c1	hIAP inh 37.4, mIAP inh 86.6 (no result: bIAP act, bIAP inh) | hIAP act confirm inactive | mIAP inh conf 86.5
CS(=O)(=O)c1ccc(C(=O)NNC(=O)c2cc(-c3ccccc3)n[nH]2)cc1	hIAP inh 51 (no result: bIAP act, bIAP inh) | hIAP act confirm inactive
CCOc1ccccc1NC(=O)Nc1ccc(Br)cc1C	none
O=C(NNC(=S)NC(=O)c1ccc(F)cc1)c1ccncc1	hIAP act 2.1 (no result: bIAP act, bIAP inh) | hIAP act confirm inactive
O=C(CN1CCN(C(=O)c2ccco2)CC1)Nc1ccccc1	none (no result: bIAP act, bIAP inh)
CS(=O)(=O)Cc1ccc(C(=O)NNC(=O)c2cc(-c3ccccc3)n[nH]2)cc1	none (no result: bIAP act, bIAP inh)
COc1cc(CC(=O)Nc2cccc(S(=O)(=O)N(C)c3ccccc3)c2)cc(OC)c1OC	none (no result: bIAP act, bIAP inh)
Cc1nc(S/C(=C\c2ccc(OCc3ccccc3Cl)cc2)C(=O)O)n[nH]1	hIAP act 2.13 | hIAP act confirm inactive
CCN(Cc1ccccc1)c1ccc(N=Nc2nn(C)c(C)c2[N+](=O)[O-])cc1	none
C[C@H](CO)N1C[C@H](C)[C@H](CN(C)Cc2ccccc2)Oc2c(NC(=O)Nc3ccc(F)cc3)cccc2C1=O	none (no result: bIAP act, bIAP inh)
N#Cc1ccc(OCC(=O)NNC(=S)NC(=O)C2CC2)cc1	hIAP act 2.21 (no result: bIAP act, bIAP inh) | hIAP act confirm inactive
COc1cc(C(=O)NC2CCN(Cc3nnnn3Cc3ccc(F)cc3)CC2)cc(OC)c1OC	none
Cc1ccc(NC(=O)c2ccc3snnc3c2)cc1C	none (no result: bIAP act, bIAP inh)
CCCN1C(=O)/C(=C2/C=Cc3ccccc3N2CC)SC1=S	hIAP inh 38 | hIAP act confirm inactive
COc1ccc(C(=O)NCC(=O)NCC(c2ccco2)N(C)C)cc1OC (stereo not drawn)	hIAP inh 43.8 | hIAP act confirm inactive
Cc1ccccc1Nc1nnc(SCC(=O)Nc2ncc(C(F)(F)F)cc2Cl)s1	none
Cc1cccc(N(CC(=O)NC2CCCCC2)C(=O)CCC(=O)Nc2ccccn2)c1	none
CC(Cc1ccc(Cl)cc1)N1CCC(n2nccc2NC(=O)C2CCCC2)CC1 (stereo not drawn)	hIAP act 2.3 (no result: bIAP act, bIAP inh) | hIAP act confirm inactive
NC(=O)C1CCN(CC(O)CSc2ccccc2)CC1 (stereo not drawn)	none (no result: bIAP act, bIAP inh)
C=CCNC(=O)CCNS(=O)(=O)c1ccc(Br)cc1	none
CCn1nc(C)c(CN2CCC(C(=O)Nc3cccc(-c4cccc(F)c4)c3)CC2)c1C	hIAP act 6.14, mIAP act 4.87 (no result: bIAP act, bIAP inh) | hIAP act confirm inactive | mIAP inh conf inactive
C[C@@H](NC(=O)c1[nH]cnc1C(=O)Nc1ccon1)c1ccccc1	hIAP act 2.1 (no result: bIAP act, bIAP inh) | hIAP act confirm -80
CC(C)Nc1nc(NC(C)C)nc(Oc2ccc(OCc3ccccc3)nn2)n1	hIAP inh 37 | hIAP act confirm inactive
CCc1cc(=O)[nH]c(-n2[nH]c(-c3ccccc3)cc2=O)n1	none
COc1ccc2[nH]c3c(NCc4ccco4)ncnc3c2c1	none
O=C(CSc1nc2c(c(=O)n1-c1ccc(F)cc1)SCC2)N1CCCC1	hIAP act 2.06 | hIAP act confirm inactive
CC1C(=O)NN=C1C(=O)N/N=C\c1ccc(O)cc1O (stereo not drawn)	hIAP act 2.5, mIAP inh 65 | hIAP act confirm -79 | mIAP inh conf 60
CC(/C=N/NC(=O)CCn1nnc2ccccc21)=C\c1ccccc1	hIAP inh 35 | hIAP act confirm -89
N#C/C(=C(\O)c1ccco1)c1ccccn1	hIAP act 2.1 | hIAP act confirm inactive
Cc1nn(-c2ccccc2)c2c1C(c1ccncc1)C(C#N)=C(N)O2 (stereo not drawn)	hIAP inh 37.6 | hIAP act confirm inactive
C/C(=N/NC(=O)c1ccc(Cn2cccn2)o1)c1cccc(NC(=O)c2ccncc2)c1	hIAP inh 46.0 (no result: bIAP act, bIAP inh) | hIAP act confirm -100.7
CC(C)c1ccc(NC(=O)NC2CCN(CC(=O)Nc3cccc4ccccc34)CC2)cc1	hIAP act 2.2, mIAP act 4.2 | hIAP act confirm inactive | mIAP inh conf inactive
COc1cc(NC(C)CCCN)c2ncccc2c1 (stereo not drawn)	hIAP inh 52 (no result: bIAP act, bIAP inh) | hIAP act confirm inactive
CCCOc1ccc(/C=N/NC(=O)CN(c2ccc(OCC)cc2)S(C)(=O)=O)cc1	none (no result: bIAP act, bIAP inh)
CC1Cc2ccccc2N1Cc1nc2scc(-c3cccs3)c2c(=O)[nH]1 (stereo not drawn)	none
CCOc1cccc(-c2nc(C(N)=O)c3[nH]c(=O)n(-c4cccc(Cl)c4)c3n2)c1O	hIAP act 4 | hIAP act confirm -75
CCn1c(C)nc2cc(C(=O)NNC(=S)Nc3ccccc3)ccc21	hIAP act 2.1 | hIAP act confirm inactive
Cc1ccc(NC(=O)CCNS(=O)(=O)c2ccc3[nH]c(=O)oc3c2)cc1C	none (no result: bIAP act, bIAP inh)
O=C1C(Nc2ccccc2)=C(N2CCCCC2)C(=O)c2ccccc21	none
COC(=O)c1ccc(N2CCN(S(=O)(=O)c3ccc(C)cc3)CC2)c([N+](=O)[O-])c1	none
CC1(C)CC(=O)C(CC(=O)Nc2ccc(S(N)(=O)=O)cc2)=C(O)C1	none
O=C(Nc1ccc(F)cc1)NC1(C(=O)NCc2ccco2)CCCCC1	none
CCn1cc(C(=O)NCCCN2CCCC(C)C2)c(=O)c2cc(S(=O)(=O)N3CCc4ccccc4C3)ccc21 (stereo not drawn)	none
CCCOc1ccc(C(=O)NCC(c2ccco2)N(C)C)cc1OC (stereo not drawn)	none
Cc1ccc(-c2cc(C(=O)N3CCc4ccccc4C3)[nH]n2)cc1C	hIAP act 2.49 (no result: bIAP act, bIAP inh) | hIAP act confirm inactive
CNC[C@@H]1Oc2c(NC(=O)Nc3ccccc3)cccc2C(=O)N([C@@H](C)CO)C[C@H]1C	none (no result: bIAP act, bIAP inh)
CCN(CC)CCNc1ncnc2c1[nH]c1ccc(OC)cc12	none (no result: bIAP act, bIAP inh)
COCCCN(CC(=O)O)S(=O)(=O)c1cccc(Cl)c1	none
CCc1ccc(N=C2N=C(N)c3ccccc32)cc1	hIAP inh 38 | hIAP act confirm inactive
O=C(CSc1nc(-c2cccs2)cc(C(F)(F)F)n1)NCc1ccccc1	hIAP inh 37 | hIAP act confirm inactive
CCCC(=O)Nc1cc(OC)c(C(=O)OC)cc1Cl	none
Cc1ccc(CN2CCC(c3nc4ccc(Cl)cc4[nH]3)CC2)cc1	none
